In assay [1] the test system is DU-145. Briefly: Cell cycle arrest in human DU145 cells assessed as accumulation at G0/G1 phase at 20 uM after 12 hrs by propidium iodide staining-based flow cytometric analysis (reference value: 40.91%). Type of assay: functional. For orientation: Flow cytometry measures light scatter and fluorescence of single cells or particles in a stream.
In assay [2] the test system is DU-145. Briefly: Cell cycle arrest in human DU145 cells assessed as accumulation at G2/M phase at 20 uM after 12 hrs by propidium iodide staining-based flow cytometric analysis (reference value: 10.97%). The class given is functional.
Assay [3] concerns DU-145. Briefly: Cell cycle arrest in human DU145 cells assessed as accumulation at S phase at 20 uM after 12 hrs by propidium iodide staining-based flow cytometric analysis (reference value: 44.93%). Type of assay: functional.
Assay [4] relates to PC-3. Briefly: Antiproliferative activity against human PC3 cells after 72 hrs by MTT assay. Type of assay: functional, cell-based. The settings on record: PC-3, 72 h. The essentials:
(§1)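 Cells (PC3 and its PCDNA- and SKP2-transfected lines, DU145) grown in RPMI 1640 with 10% FBS; G418 added for transfected lines. Exponential cells seeded 1 × 10⁴/well, 24 h at 37 °C, then fresh medium with compounds at several concentrations for 72 h. MTT 1–3 h at 37 °C, dissolved in 4% HCl/96% isopropanol, absorbance 570 nm. Triplicate per concentration; IC50 from dose–response curves.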

Assay [5] deals with DU-145. Kind of assay: Cell cycle arrest in human DU145 cells assessed as accumulation at G0/G1 phase after 12 hrs by propidium iodide staining-based flow cytometric analysis. Type of assay: functional.
The test system of assay [6] is DU-145. Briefly: Cell cycle arrest in human DU145 cells assessed as accumulation at S phase at 5 uM after 12 hrs by propidium iodide staining-based flow cytometric analysis (reference value: 44.93%). The class given is functional.
The subject of assay [7] is DU-145. Kind of assay: Induction of apoptosis in human DU145 cells assessed as formation of apoptotic bodies at 5 to 20 uM after 48 hrs by DAPI staining-based fluorescence microscopic analysis. Type of assay: functional, cell-based. The essentials: (§2)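 DU145 seeded 2 × 10⁴ per 60-mm plate, 24 h, then treated 48 h; PBS-washed twice, fixed 3.7% paraformaldehyde 10 min at room temperature, DAPI-stained 10 min at room temperature; nuclei scored for chromatin condensation and apoptotic bodies.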

For assay [8], the system named is DU-145. Kind of assay: Cell cycle arrest in human DU145 cells assessed as accumulation at G2/M phase at 5 uM after 12 hrs by propidium iodide staining-based flow cytometric analysis (reference value: 10.97%). Type of assay: functional.
Assay [9] has as its system DU-145. Kind of assay: Antiproliferative activity against human DU145 cells after 72 hrs by MTT assay. Type of assay: functional, cell-based. The settings on record: DU-145, 72 h. The essentials:
as §1
A general note: Tetrazolium dyes change colour on reduction, which living cells bring about.

Assay [10] concerns the target T1, Prostaglandin G/H synthase 2 (Ovis aries, UniProt P79208).
T1 sequence (P79208 whole entry): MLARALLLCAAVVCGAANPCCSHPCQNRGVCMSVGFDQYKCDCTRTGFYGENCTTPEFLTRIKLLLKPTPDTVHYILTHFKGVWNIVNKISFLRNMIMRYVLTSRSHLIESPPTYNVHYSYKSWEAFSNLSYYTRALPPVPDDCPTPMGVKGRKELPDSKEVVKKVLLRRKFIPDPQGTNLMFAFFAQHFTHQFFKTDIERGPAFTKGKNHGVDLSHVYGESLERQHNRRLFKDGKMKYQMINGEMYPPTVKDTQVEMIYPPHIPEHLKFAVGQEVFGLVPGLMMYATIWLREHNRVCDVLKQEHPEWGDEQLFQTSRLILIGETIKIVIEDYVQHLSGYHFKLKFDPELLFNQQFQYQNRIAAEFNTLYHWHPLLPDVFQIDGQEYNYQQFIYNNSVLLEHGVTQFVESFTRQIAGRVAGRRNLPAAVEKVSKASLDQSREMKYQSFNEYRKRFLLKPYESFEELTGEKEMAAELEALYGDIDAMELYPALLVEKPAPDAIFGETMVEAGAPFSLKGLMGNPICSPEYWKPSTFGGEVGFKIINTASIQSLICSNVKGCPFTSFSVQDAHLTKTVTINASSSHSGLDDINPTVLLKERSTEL
Kind of assay: Inhibition of ovine COX-2 assessed as using arachidonic acid as substrate preincubated for 5 mins prior to substrate addition measured […] by enzyme immunoassay.

Assay [11] relates to PC-3. Kind of assay: Antiproliferative activity against human PC3 cells expressing PCDNA after 72 hrs by MTT assay. The settings on record: PC-3, 72 h. The class given is functional, cell-based. Summed up: as §1
Assay [12] has as its system DU-145. Kind of assay: Cell cycle arrest in human DU145 cells assessed as accumulation at G0/G1 phase at 5 uM after 12 hrs by propidium iodide staining-based flow cytometric analysis (reference value: 40.91%). The class given is functional.
The test system of assay [13] is DU-145. Kind of assay: Cell cycle arrest in human DU145 cells assessed as accumulation at G2/M phase at 15 uM after 12 hrs by propidium iodide staining-based flow cytometric analysis (reference value: 10.97%). The class given is functional.
The subject of assay [14] is PC-3. Briefly: Antiproliferative activity against human PC3 cells expressing SKP2 after 72 hrs by MTT assay. Type of assay: functional, cell-based. Particulars: PC-3, 72 h. The essentials:
as §1

For assay [15], the target named is T2, Prostaglandin G/H synthase 2 (Ovis aries) (UniProt P79208).
T2 sequence (whole entry): T1 sequence (P79208 whole entry)
Kind of assay: Inhibition of ovine COX-2 assessed as using arachidonic acid as substrate at 10 uM preincubated for 5 mins prior to substrate addition measured after 2 hrs by enzyme immunoassay relative to control. Particulars: in the assay text read “after 2 mins” for “after 2 hrs”. Summed up: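 Ovine COX-1 or COX-2 with heme in 0.1 M Tris-HCl pH 8.0, 5 mM EDTA, 2 mM phenol; compound (0.001–100 µM final, DMSO stocks) preincubated 5 min at 37 °C, then arachidonic acid added, stopped with 1 M HCl after 2 min. PGF2α (SnCl2 reduction) quantified by competitive EIA at 412 nm; % inhibition vs controls; mean of two determinations.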

Assay [16] concerns DU-145. Briefly: Cell cycle arrest in human DU145 cells assessed as accumulation at S phase at 15 uM after 12 hrs by propidium iodide staining-based flow cytometric analysis (reference value: 44.93%). Type of assay: functional.
For assay [17], the system named is DU-145. Kind of assay: Induction of apoptosis in human DU145 cells assessed as chromosomal condensation at 5 to 20 uM after 48 hrs by DAPI staining-based fluorescence microscopic analysis. The class given is functional, cell-based. The essentials:
as §2

Assay [18] has as its system DU-145. Briefly: Cell cycle arrest in human DU145 cells assessed as accumulation at G0/G1 phase at 15 uM after 12 hrs by propidium iodide staining-based flow cytometric analysis (reference value: 40.91%). Type of assay: functional.

Here are results for one compound from ChEMBL document CHEMBL2401696, “Stereoselective synthesis and anti-proliferative effects on prostate cancer evaluation of 5-substituted-3,4-diphenylfuran-2-ones” (Eur J Med Chem, 2013).

SMILES strings stand for the structures. Calls of active or inactive are those of the source. No cut-off for these calls is given here.

The IC50 is the midpoint of a concentration-inhibition curve. What is called inhibition is the relative decrease from the control value, in per cent. Take `COC1(C)OC(=O)C(c2ccccc2Cl)=C1c1ccc(S(C)(=O)=O)cc1` (stereo not drawn): the Activity was 64.51% in assay [1]; 6.28% in [2]; 27.26% in [3]; “Dose-dependent effect” in assay [5]; 43.24% in assay [6]; 10.97% in assay [8]. Besides, the Activity in assay [12] is 42.22%; in assay [13] it was 7.53%; in assay [16], 29.17%; in [18] it was 60%. The 50% inhibitory concentration (IC50) came to 20 µM in [4]; 25 µM in [9]; 12.1 µM in assay [10]; 5.17 µM in [11]; 5.09 µM in assay [14]. The result in assay [7] and in assay [17] was Active. In assay [15], the inhibition was 43.3%.
